# Measurements taken from ChEMBL document CHEMBL2390886, “Guaifenesin derivatives promote neurite outgrowth and protect diabetic mice from neuropathy” (J Med Chem, 2013).
# Active and inactive are the calls of the source. The calls are words filed in the database; no cut-off is given here.
# Assays:
# Mus musculus [1] = assay: Antidiabetic activity in streptozotocin-induced C57BL/6J mouse diabetic neuropathy model assessed as effect on hyperglycemia at 10 to 100 mg/kg/day, po administered 6 days per week for 4 weeks; type: functional, organism-based
# Summary of the method: (§1)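 Type 1 diabetes induced in fasted mice by ip STZ 90 mg/kg in sterile citrate buffer on 2 consecutive days, confirmed 4 days later and at study end by tail-prick blood glucose (reflectance meter). Compound or vehicle (water) by oral gavage 6 days/week from diabetes onset for 4 weeks. Body weight, glucose, and sciatic MNCV recorded. MNCV taken at 37 °C under isoflurane, stimulating at sciatic notch and Achilles tendon (5 V, 0.05 ms square wave), recording in ipsilateral paw interosseus muscles. n = 10−12/group; mean ± SEM; one-way ANOVA with Dunnett's test.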
# Mus musculus [2] = assay: Antidiabetic activity in streptozotocin-induced C57BL/6J mouse diabetic neuropathy model assessed as effect on weight loss at 10 to 100 mg/kg/day, po administered 6 days per week for 4 weeks; type: functional, organism-based; summary of the method: as §1
# Mus musculus [3] = assay: Toxicity in C57BL/6J mouse sciatic nerve assessed as motor neuron conduction velocity at 10 to 100 mg/kg/day, po administered 6 days per week for 4 weeks (reference value: 35.6 +/- 1.1 m/s); type: organism-based; set-up: route oral; conditions: in vivo
# Mus musculus [4] = assay: Toxicity in C57BL/6J mouse assessed as change in body weight at 10 to 100 mg/kg/day, po administered 6 days per week for 4 weeks (reference value: 26.7 +/- 0.4 g); type: organism-based; set-up: route oral; conditions: in vivo
# Mus musculus [5] = assay: Toxicity in C57BL/6J mouse assessed as unusual behavior at 10 to 100 mg/kg/day, po administered 6 days per week for 4 weeks; type: organism-based; set-up: route oral; conditions: in vivo
# Mus musculus [6] = assay: Neuroprotective activity in streptozotocin-induced C57BL/6J mouse diabetic neuropathy model assessed as prevention of motor neuron conduction velocity slowing at 10 to 100 mg/kg/day, po administered 6 days per week for 4 weeks; type: functional, organism-based; summary of the method: as §1
# DRG neuron [7] = assay: Neuroprotective activity in Sprague-Dawley rat DRG neurons assessed as sprouting of neurites at 1 uM after 24 hrs by confocal microscopic analysis; type: functional
# Summary of the method: (§2)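 Dissociated DRG neurons from adult male Sprague−Dawley rats cultured in defined medium with compound for 24 h. DIC images by confocal microscopy. Total neurite length per cell scored with Weibel-grid morphometry as intersects per cell, compared with control neurons of the same preparation. n = 6 replicate cultures; mean ± SEM; one-way ANOVA with Tukey's test.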
# DRG neuron [8] = assay: Neuroprotective activity in Sprague-Dawley rat DRG neurons assessed as enhancement of neurite outgrowth at >10 nM after 24 hrs by confocal microscopic analysis; type: functional; summary of the method: as §2
# [9] = AUC (0 to t) in streptozotocin-induced C57BL/6J mouse diabetic neuropathy model at 10 mg/kg, po by LC-MS/MS analysis; type: ADME, organism-based; set-up: dose 10 mg/kg, route oral; conditions: in vivo
# Summary of the method: (§3)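 Single oral dose […] given to control and STZ-diabetic mice; plasma analysed by LC−MS/MS. Samples vortexed 2 min, centrifuged, organic layer dried under N2 at room temperature and reconstituted in 0.2% TFA in MeOH/water 20:80. Standards 20–100 000 nM in water; internal standard response variable, not used for quantification.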
# [10] = AUC (0 to t) in C57BL/6J mouse at 10 mg/kg, po by LC-MS/MS analysis; type: ADME, organism-based; set-up: dose 10 mg/kg, route oral; conditions: plasma; summary of the method: as §3
# [11] = Cmax in streptozotocin-induced C57BL/6J mouse diabetic neuropathy model at 10 mg/kg, po by LC-MS/MS analysis; type: ADME, organism-based; set-up: dose 10 mg/kg, route oral; conditions: in vivo; summary of the method: as §3
# [12] = Cmax in C57BL/6J mouse at 10 mg/kg, po by LC-MS/MS analysis; type: ADME, organism-based; set-up: dose 10 mg/kg, route oral; conditions: in vivo; summary of the method: as §3
# [13] = Tmax in streptozotocin-induced C57BL/6J mouse diabetic neuropathy model at 10 mg/kg, po by LC-MS/MS analysis; type: ADME, organism-based; set-up: dose 10 mg/kg, route oral; conditions: in vivo; summary of the method: as §3
# [14] = Tmax in C57BL/6J mouse at 10 mg/kg, po by LC-MS/MS analysis; type: ADME, organism-based; set-up: dose 10 mg/kg, route oral; conditions: in vivo; summary of the method: as §3
# Mus musculus [15] = assay: Antidiabetic activity in streptozotocin-induced C57BL/6J mouse diabetic neuropathy model assessed as effect on hyperglycemia at 1 to 10 mg/kg/day, po administered 6 days per week for 4 weeks; type: functional, organism-based; summary of the method: as §1
# Mus musculus [16] = assay: Antidiabetic activity in streptozotocin-induced C57BL/6J mouse diabetic neuropathy model assessed as effect on weight loss at 1 to 10 mg/kg/day, po administered 6 days per week for 4 weeks; type: functional, organism-based; summary of the method: as §1
# Mus musculus [17] = assay: Neuroprotective activity in streptozotocin-induced C57BL/6J mouse diabetic neuropathy model assessed as prevention of motor neuron conduction velocity slowing at 1 to 10 mg/kg/day, po administered 6 days per week for 4 weeks; type: functional, organism-based; summary of the method: as §1
# DRG neuron [18] = assay: Neuroprotective activity in Sprague-Dawley rat DRG neurons assessed as enhancement of neurite outgrowth at 0.01 uM after 24 hrs by confocal microscopic analysis; type: functional; summary of the method: as §2
# [19] = Metabolic stability in human liver microsomes assessed as compound remaining at 2 uM after 1 hr by LC-MS/MS analysis; type: ADME, Microsome; conditions: read-out: Stability
# Summary of the method: (§4)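 2 μM compound incubated with mouse or human liver microsomes plus excess NADPH at 37 °C in a shaking water bath for 0 and 60 min (n = 6). Quenched with 2 volumes acetonitrile, centrifuged, supernatant diluted 1:1 with water, analysed by LC−MS/MS as % remaining. Propranolol control.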
# [20] = Metabolic stability in mouse liver microsomes assessed as compound remaining at 2 uM after 1 hr by LC-MS/MS analysis; type: ADME, Microsome; conditions: read-out: Stability; summary of the method: as §4
# [21] = Permeability of the compound after 5 hrs by PAMPA; type: ADME; conditions: read-out: permeability
# Summary of the method: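 Precoated PAMPA plate warmed to room temperature. Donor: 25 μM compound in 5% DMSO/PBS; acceptor: 5% DMSO/PBS. Incubated 5 h at 25 °C in water bath. Donor and acceptor samples quantified by LC−MS/MS against calibration standards; mass retention also determined. Propranolol control.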
# DRG neuron [22] = assay: Neuroprotective activity in Sprague-Dawley rat DRG neurons assessed as enhancement of neurite outgrowth at 0.01 to 1 uM after 24 hrs by confocal microscopic analysis; type: functional
# Summary of the method: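 DRG from adult male Sprague-Dawley rats dissociated; neurons cultured in defined Hams medium. Test agent incubated 24 h, then DIC images captured by confocal microscopy. Total neurite length per neuron measured morphometrically with a Weibel grid as crosspoints per cell, relative to control neurons of the same preparation. Mean ± SEM of 6 replicate cultures; one-way ANOVA with Tukey's post hoc test.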
# DRG neuron [23] = assay: Neuroprotective activity in Sprague-Dawley rat DRG neurons assessed as enhancement of neurite outgrowth up to 1 uM after 24 hrs by confocal microscopic analysis; type: functional; summary of the method: as §2
smiles,measurement,setting,value
COc1ccccc1OCC(O)CO (racemic) [GUAIFENESIN],Activity,Mus musculus [1],inactive
same,Activity,Mus musculus [2],inactive
same,Activity,Mus musculus [3],35.1 meter/s
same,Activity,Mus musculus [4],27.1 g
same,Activity,Mus musculus [5],Non-toxic
same,Activity,Mus musculus [6],Active
same,Activity,DRG neuron [7],Active
same,Activity,DRG neuron [8],Active
same,AUC(0-t),[9],1.91 µM·h
same,AUC(0-t),[10],2.73 µM·h
same,Cmax,[11],5.27 µM
same,Cmax,[12],5.28 µM
same,Tmax,[13],4.98 min
same,Tmax,[14],4.98 min
COc1ccccc1OC[C@H](O)CO,Activity,Mus musculus [15],inactive
same,Activity,Mus musculus [16],inactive
same,Activity,Mus musculus [17],Active
same,Activity,DRG neuron [18],Active
same,"remaining at 1 h, 2 µM",[19],97.4%
same,"remaining at 1 h, 2 µM",[20],92.4%
same,Papp at 5 h,[21],6.3 ×10⁻⁶ cm/s
same,AUC(0-t),[9],0.746 µM·h
same,AUC(0-t),[10],0.737 µM·h
same,Cmax,[11],0.741 µM
same,Cmax,[12],0.44 µM
same,Tmax,[13],10 min
same,Tmax,[14],10 min
CCc1ccccc1OCC(O)CO (stereo not given),Activity,DRG neuron [22],inactive
COc1ccccc1NCC(O)CO (racemic),Activity,DRG neuron [23],inactive
Cc1ccccc1OCC(O)CO (racemic),Activity,DRG neuron [22],Active
COc1ccccc1OC[C@@H](O)CF,Activity,DRG neuron [22],inactive
COc1ccccc1OC[C@@H](O)CO,Activity,DRG neuron [22],inactive
same,"remaining at 1 h, 2 µM",[19],94.8%
same,"remaining at 1 h, 2 µM",[20],92.9%
same,Papp at 5 h,[21],8.2 ×10⁻⁶ cm/s
